Experimental data of several laboratories.
Effect on: cell growth or viability

Structure (SMILES) | cell line | technique | tested at | time | quantity | result
COc1cc(OC)cc([C@H]2C[C@@H](C)OC(=O)c3cc4ccccn4c32)c1 (racemic) | HFF-1 | resazurin | – | 72 h | CC50 | > 100 µM
O=C(O)c1ccc(P(c2ccccc2)c2ccccc2)cc1 | NIH3T3 | resazurin | – | 18 h | CC50 | 210 µg/mL
N=C(N)NCc1ccc(NC(=O)c2ccc(C(=O)Nc3ccc(C4=CCN(C(=N)N)CC4)cc3)cn2)cc1 | NIH3T3 | MTS | – | 24 h | CC50 | > 1170 µM
CCCCCCCCCCCCCCCc1ccc(CP(=O)(O)O)cc1 | Mm1 | trypan blue | 10 µM | 20 h | viability | > 93%
COc1ccc(S(=O)(=O)ON=C2C=C(C)C(=O)C(C)=C2)cc1 | PC-3 | – | – | – | CC50 | 4.74 µM
O=C(CCl)Cn1nnc(-c2ccccc2)c1COC(=O)NCc1ccccc1 | HFF-1 | ATP luminescence | – | 48 h | CC50 | 20 µM
N=C(N)NCc1ccc(NC(=O)c2ccc(C(=O)Nc3ccc(C4=CCN(C(=N)N)CC4)nn3)cc2)cc1 | NIH3T3 | MTS | – | 24 h | CC50 | 231 µM
COc1cccc2c1C(=O)c1c(O)c3c(c(O)c1C2=O)C[C@@](O)(C(=O)CO)C[C@@H]3O[C@H]1C[C@H](N)[C@H](O)[C@H](C)O1 | HFF-1 | resazurin | – | 72 h | CC50 | 0.468 µM
